Consider 17 compounds from ChEMBL document CHEMBL4622959, “Design, synthesis and biological evaluation of novel 6-phenyl-1,3a,4,10b-tetrahydro-2H-benzo[c]thiazolo[4,5-e]azepin-2-one derivatives as potential BRD4 inhibitors” (Bioorg Med Chem, 2020).

One may read the IC50 as the concentration that gives 50% inhibition.

Assay [1] has as its target T1, Bromodomain-containing protein 4 (Homo sapiens, UniProt O60885). Briefly: Displacement of APC-labeled biotinylated-avidin from […]-chelated recombinant human N-terminal GST-tagged BRD4 bromodomain 1 expressed in Escherichia coli preincubated for 15 mins followed by APC-labeled biotinylated-avidin addition and measured after 1 hr under dark condition by TR-FRET assay.

Assay [2] has as its system MV4-11. Briefly: Antiproliferative activity against human MV4-11 cells assessed as reduction in cell viability incubated for 72 hrs by CCK-8 assay. Format: functional, cell-based. The following applies: MV4-11, 72 h. Put shortly:
(§1)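 Cells grown in IMDM with 10% FBS and 1% penicillin–streptomycin at 37 °C in a CO₂ incubator and harvested in log phase. Seeded at 10,000 cells per well in 100 μL medium, cultured 12 h, then given compounds at a range of concentrations for 72 h. CCK-8 added for 1–4 h, absorbance read at 450 nm. IC₅₀ calculated from the dose-response data.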
A general note: Formazan colour is commonly taken as a measure of viable cells.

For another assay, the system named is HL-60. In words: Antiproliferative activity against human HL60 cells assessed as reduction in cell viability incubated for 72 hrs by CCK-8 assay. The following applies: HL-60, 72 h. Format: functional, cell-based. Put shortly:
as §1

Assay [3] has as its system MV4-11. Briefly: Induction of apoptosis in human MV4-11 cells assessed as necrotic cell at 0.5 uM after 12 hrs by Annexin V-FITC/propidium iodide staining-based flow cytometric analysis (reference value: 0.17 %). Format: functional. On the technique in general: Flow cytometry measures light scatter and fluorescence of single cells or particles in a stream.
Assay [4] relates to MV4-11. Briefly: Cell cycle arrest in human MV4-11 cells assessed as accumulation at G1 phase after 12 hrs by propidium iodide staining based flow cytometric analysis. The assay is classed as functional.
Assay [5] deals with MV4-11. Briefly: Induction of apoptosis in human MV4-11 cells after 12 hrs by Annexin V-FITC/propidium iodide staining-based flow cytometric analysis. Format: functional, cell-based.
Assay [6] concerns MV4-11. Briefly: Induction of apoptosis in human MV4-11 cells assessed as late apoptotic cell at 0.5 uM after 12 hrs by Annexin V-FITC/propidium iodide staining-based flow cytometric analysis (reference value: 1.28 %). The assay is classed as functional.
Assay [7] deals with MV4-11. In words: Induction of apoptosis in human MV4-11 cells assessed as live cell at 0.5 uM after 12 hrs by Annexin V-FITC/propidium iodide staining-based flow cytometric analysis (reference value: 97.99 %). Format: functional.
The test system of assay [8] is MV4-11. Briefly: Induction of apoptosis in human MV4-11 cells assessed as early apoptotic cell at 0.5 uM after 12 hrs by Annexin V-FITC/propidium iodide staining-based flow cytometric analysis (reference value: 0.56 %). Format: functional.
For assay [9], the system named is MV4-11. Briefly: Induction of apoptosis in human MV4-11 cells assessed as necrotic cell at 5 uM after 12 hrs by Annexin V-FITC/propidium iodide staining-based flow cytometric analysis (reference value: 0.17 %). The assay is classed as functional.
The test system of assay [10] is MV4-11. In words: Induction of apoptosis in human MV4-11 cells assessed as late apoptotic cell at 5 uM after 12 hrs by Annexin V-FITC/propidium iodide staining-based flow cytometric analysis (reference value: 1.28 %). Format: functional.
In assay [11] the test system is MV4-11. Briefly: Induction of apoptosis in human MV4-11 cells assessed as live cell at 5 uM after 12 hrs by Annexin V-FITC/propidium iodide staining-based flow cytometric analysis (reference value: 97.99 %). The assay is classed as functional.
The subject of assay [12] is MV4-11. Briefly: Induction of apoptosis in human MV4-11 cells assessed as early apoptotic cell at 5 uM after 12 hrs by Annexin V-FITC/propidium iodide staining-based flow cytometric analysis (reference value: 0.56 %). Format: functional.
For assay [13], the system named is MV4-11. In words: Cell cycle arrest in human MV4-11 cells assessed as accumulation at G0/G1 phase at 0.5 uM after 12 hrs by propidium iodide staining based flow cytometric analysis (reference value: 43.91%). Format: functional.
Assay [14] concerns MV4-11. Briefly: Cell cycle arrest in human MV4-11 cells assessed as accumulation at G2/M phase at 0.5 uM after 12 hrs by propidium iodide staining based flow cytometric analysis (reference value: 18.19%). The assay is classed as functional.
Assay [15] has as its system MV4-11. Briefly: Cell cycle arrest in human MV4-11 cells assessed as accumulation at S phase at 0.5 uM after 12 hrs by propidium iodide staining based flow cytometric analysis (reference value: 38.62%). The assay is classed as functional.
The subject of assay [16] is MV4-11. Briefly: Cell cycle arrest in human MV4-11 cells assessed as accumulation at G0/G1 phase at 5 uM after 12 hrs by propidium iodide staining based flow cytometric analysis (reference value: 43.91%). Format: functional.
Assay [17] deals with MV4-11. Briefly: Cell cycle arrest in human MV4-11 cells assessed as accumulation at G2/M phase at 5 uM after 12 hrs by propidium iodide staining based flow cytometric analysis (reference value: 18.19%). Format: functional.
The test system of assay [18] is MV4-11. Briefly: Cell cycle arrest in human MV4-11 cells assessed as accumulation at S phase at 5 uM after 12 hrs by propidium iodide staining based flow cytometric analysis (reference value: 38.62%). The assay is classed as functional.
Assay [19] deals with T1, Bromodomain-containing protein 4. In words: Inhibition of BRD4 in human MV4-11 cells assessed as reduction in c-Myc expression level after 4 hrs by Western blot analysis. The assay is classed as cell-based. Put shortly:
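Log-phase MV-4-11 cells (IMDM, 10% FBS, 1% penicillin–streptomycin, 37 °C) were treated with compound for 4 h, then lysed at 4 °C and protein quantified. Lysates were run on SDS-PAGE (10% separating, 4% stacking gel) and transferred to PVDF. Membranes were blocked 2 h in 5% non-fat milk/TBST at room temperature, probed for c-Myc, and band intensity quantified from three independent experiments.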
For orientation: In western blotting, separated proteins are transferred to a membrane and probed.

For `COc1ccc2c(c1)C(c1ccc(Cl)cc1)=NC(CC(=O)N1CCOCC1)c1sc(=O)n(C)c1-2` (configuration not stated), the IC50 was 480 nM in assay [1], 940 nM with MV4-11 [2] and 7620 nM in the assay on HL-60.

With `COc1ccc2c(c1)C(c1ccc(Cl)cc1)=NC(CC(=O)Nc1ccc(F)cc1)c1sc(=O)n(C)c1-2` (configuration not stated), the IC50 amounted to 680 nM in [1], 1440 nM in the assay with MV4-11 [2] and 12400 nM in the assay with HL-60.

In the case of `COc1ccc2c(c1)C(c1ccc(Cl)cc1)=NC(CC(=O)NC1CCCC1)c1sc(=O)n(C)c1-2` (configuration not stated), the Activity is 0.35% in the assay on MV4-11 [3]; “Dose-dependent effect” with MV4-11 [4]; “Dose-dependent effect” in the assay with MV4-11 [5]; 5.93% in the assay on MV4-11 [6]; 87.61% with MV4-11 [7]; 6.1% in the assay with MV4-11 [8]. In addition, the Activity in the assay on MV4-11 [9] amounted to 0.42%; in the assay with MV4-11 [10], 42.85%; in the assay on MV4-11 [11], 26.76%; in the assay on MV4-11 [12] it was 29.97%; in the assay with MV4-11 [13], 50.67%; with MV4-11 [14] it was 17.93%. Moreover, the Activity in the assay with MV4-11 [15] worked out at 31.2%; with MV4-11 [16], 70.68%; in the assay on MV4-11 [17] it was 14.11%; in the assay with MV4-11 [18] it was 15.23%. Also, the IC50 in assay [1] was 110 nM; in the assay on MV4-11 [2], 420 nM; with HL-60, 5520 nM. Further, in [19], the inhibition result was “Dose-dependent effect”.

As for `COc1ccc2c(c1)C(c1ccc(Cl)cc1)=NC(CC(=O)NC(C)(C)C)c1sc(=O)n(C)c1-2` (configuration not stated), the results for the IC50 (in assay [1]; in the assay with MV4-11 [2]; in the assay with HL-60) were 160 nM, 640 nM and 5410 nM, respectively.

For `CCNC(=O)C[C@@H]1N=C(c2ccc(Cl)cc2)c2cc(OC)ccc2-n2c(C)nnc21` [MOLIBRESIB], the IC50 in the assay with MV4-11 [2] was determined as 1230 nM.

Take `COc1ccc2c(c1)C(c1ccc(Cl)cc1)=NC(CC(=O)N1CCCCC1)c1sc(=O)n(C)c1-2` (configuration not stated): the half-maximal inhibitory concentration (IC50) was found to be 430 nM in [1], 910 nM with MV4-11 [2] and 8690 nM in the assay on HL-60.

Take `COc1ccc2c(c1)C(c1ccc(Cl)cc1)=NC(CC(=O)Nc1ccc(O)cc1)c1sc(=O)n(C)c1-2` (configuration not stated): the IC50 turned out to be 510 nM in [1], 1060 nM in the assay with MV4-11 [2] and 9050 nM with HL-60.

Turning to `COc1ccc2c(c1)C(c1ccc(Cl)cc1)=NC(CC(=O)O)c1sc(=O)n(C)c1-2` (configuration not stated), the IC50 in assay [1] came out at 870 nM; in the assay on MV4-11 [2], 2860 nM.

In the case of `Cc1sc2c(c1C)C(c1ccc(Cl)cc1)=N[C@@H](CC(=O)OC(C)(C)C)c1nnc(C)n1-2`, the Activity with MV4-11 [3] is 0.06%; with MV4-11 [4], “Dose-dependent effect”; in the assay on MV4-11 [6] it was 9.14%; in the assay with MV4-11 [7] it was 85.57%; with MV4-11 [8] it was 5.23%; with MV4-11 [9], 0.24%. Also, the Activity in the assay on MV4-11 [10] came to 59.31%; in the assay on MV4-11 [11], 9.58%; in the assay with MV4-11 [12], 30.87%; in the assay with MV4-11 [13], 57.35%; in the assay on MV4-11 [14], 14.56%; in the assay on MV4-11 [15], 28.09%. Moreover, the Activity in the assay on MV4-11 [16] is recorded as 83.64%; in the assay with MV4-11 [17] it was 13.01%; with MV4-11 [18], 3.35%. Besides, the IC50 with HL-60 was 3460 nM.

For the compound `COc1ccc2c(c1)C(c1ccc(Cl)cc1)=NC(CC(=O)N1CCCC1)c1sc(=O)n(C)c1-2` (configuration not stated), the IC50 was 540 nM in [1], 1120 nM in the assay with MV4-11 [2] and 10400 nM with HL-60.

Consider `CCOC(=O)CC1N=C(c2ccc(Cl)cc2)c2cc(OC)ccc2-c2c1sc(=O)n2C` (configuration not stated), for which the half-maximal inhibitory concentration (IC50) in assay [1] worked out at 420 nM; with MV4-11 [2], 880 nM; in the assay with HL-60, 6210 nM.

As to `C#CCNC(=O)CC1N=C(c2ccc(Cl)cc2)c2cc(OC)ccc2-c2c1sc(=O)n2C` (configuration not stated), the values for the IC50 (in assay [1]; in the assay on MV4-11 [2]; in the assay with HL-60) were 210 nM, 700 nM and 8460 nM, respectively.

Consider `CCNC(=O)CC1N=C(c2ccc(Cl)cc2)c2cc(OC)ccc2-c2c1sc(=O)n2C` (configuration not stated), for which the figures for the IC50 (in assay [1]; with MV4-11 [2]; in the assay on HL-60) were 740 nM, 1780 nM and 12800 nM, respectively.

`CCCCNC(=O)CC1N=C(c2ccc(Cl)cc2)c2cc(OC)ccc2-c2c1sc(=O)n2C` (configuration not stated): the half-inhibitory concentration (IC50) in [1] came out at 1020 nM; in the assay with MV4-11 [2], 3480 nM.

With `COc1ccc2c(c1)C(c1ccc(Cl)cc1)=NC(CC(=O)Nc1ccccc1)c1sc(=O)n(C)c1-2` (configuration not stated), the IC50 in assay [1] came out at 200 nM; with MV4-11 [2], 670 nM; in the assay on HL-60, 7740 nM.

In the case of `COc1ccc2c(c1)C(c1ccc(Cl)cc1)=NC(CC(=O)NC1CC1)c1sc(=O)n(C)c1-2` (configuration not stated), the IC50 was 140 nM in [1], 510 nM in the assay with MV4-11 [2] and 4560 nM in the assay on HL-60.

Consider `CCOC(=O)CC1OC(c2ccc(Cl)cc2)c2cc(OC)ccc2-c2c1sc(=O)n2C` (configuration not stated), for which the IC50 in assay [1] is 480 nM; in the assay with MV4-11 [2], 920 nM; with HL-60, 5440 nM.
